Screening data as filed in PubChem BioAssay.
Rtt109 HAT inh = inhibitors of Candida albicans Rtt109/Vps75 histone acetyltransferase. Q5AAJ8. AID 540336. hit rate 0.16% among 330,000. inhibition, % at 34.9 µM. purified Rtt109/Vps75, ThioGlo CoA-SH fluorescence, 4 h;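 active = inhibition of at least 50% in every replicate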
HDAC3 inh = blocks human histone deacetylase 3 | recombinant HDAC3, fluorogenic peptide/trypsin coupled, fluorescence | inhibition, % at 8.3 µM | hit rate 0.15% among 320,000; in the data active = inhibition above about 26%, passing the limit was not always enough
UCH37 inh = inhibitors of human deubiquitinating enzyme UCH37; purified proteasome/UCH37, Ub-AMC cleavage fluorescence; inhibition, % (no concentration beside the values); Q9Y5K5; hit rate 0.33% among 330,000;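 active = mean inhibition over replicate wells above about 20%, limit read from the data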
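Signal – fluorescence, ex 355 nm, em 460 nm · System – Proteasome-bound UCH37 · Input – 0.15 nM proteasome as dispensed · Timing – 30 min preincubation with enzyme, 25 min cleavage at room temperature · Read-out basis – percent inhibition of cleavage signal versus uninhibited and no-proteasome wells · Medium – Tris-HCl pH 7.4 with ATP-MgCl2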
M18AAP inhibitor = blocks P. falciparum M18 aspartyl aminopeptidase; recombinant PfM18AAP, H-Glu-NHMec fluorogenic cleavage; inhibition, % at 7.35 µM; hit rate 1.2% among 290,000;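 active = inhibition above the campaign mean inhibition over all tested compounds plus 3 SD, cut at about 28% in these data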
ALR inh = human ALR oxidase inhibition via reduced H2O2 | purified ALR, DTT oxidation, H2O2 HRP-luminol luminescence | inhibition, % (concentration not given with the values) | hit rate 3.8% among 290,000 | AID 485317;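 active = mean replicate inhibition above about 79%, with every replicate also reaching it, limit read from the data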
FAS-TE inh = FAS thioesterase (human) inhibition. AID 602261. recombinant FAS-TE, OMFH fluorogenic substrate, fluorescence endpoint. hit rate 0.67% among 360,000. inhibition, % at 15 µM. P49327;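 active = compounds whose normalised, plate-corrected inhibition of enzyme fluorescence in the single-dose primary screen is 50% or more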
FAS-TE conf = FAS thioesterase (human) inhibition, confirmation | hit rate 45% among 2,300 | shares compounds with FAS-TE inh | AID 624325 | recombinant FAS-TE, OMFH fluorogenic substrate, fluorescence | inhibition, % at 15 µM;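 active = compounds inhibiting the enzyme by at least 50% at 15 µM in any one of the replicates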
Each line names hits and unclear results; the compound was inactive in the other large screens (follow-up assays come after a bar, where shown). Only some compounds are listed: those with a hit (about 4.6% of all), similar ones and a draw of the others.

CC(C)C[C@H](NC(=O)c1[nH]cnc1C(=O)Nc1ccc(CNC(=O)OC(C)(C)C)cc1)C(=O)OCc1ccccc1	none (no result: M18AAP inhibitor)
COc1cccc(-n2c(CN3CCN(c4ccccc4)CC3)nc3ccc([N+](=O)[O-])cc3c2=O)c1	FAS-TE inh 72 | FAS-TE conf 31
COc1cc2c(cc1NC(=O)c1cc(-c3ccccn3)nc3ccccc13)oc1ccccc12	FAS-TE inh 57 (no result: Rtt109 HAT inh) | FAS-TE conf inactive
CN1CCN(N=Cc2ccc(Br)cc2)CC1	none (no result: Rtt109 HAT inh, HDAC3 inh, M18AAP inhibitor, ALR inh, FAS-TE inh)
Oc1ccc(NC(=S)N=Nc2c(O)[nH]c3ccc(Br)cc23)cc1	none (no result: HDAC3 inh, ALR inh)
COc1ccc(NC(=O)/C(C#N)=C/c2cc(C)n(-c3ccc(N4CCOCC4)c([N+](=O)[O-])c3)c2C)cc1	FAS-TE inh 79.3 (no result: HDAC3 inh, ALR inh) | FAS-TE conf inactive
Cc1ccc(S(=O)(=O)N(C(=O)c2ccncc2)c2ccc3oc4c(c3c2)CCCC4)cc1[N+](=O)[O-]	FAS-TE inh 54 | FAS-TE conf inactive
Cc1occc1C(=O)NCc1cccc(CNC(=O)c2ccoc2C)c1	none (no result: ALR inh)
O=C(Cc1ccc(Cl)cc1)NN=Cc1ccccc1	none (no result: Rtt109 HAT inh, HDAC3 inh, M18AAP inhibitor, ALR inh, FAS-TE inh)
ON=CCc1[nH]c2ccccc2c1-c1ccccc1	none (no result: Rtt109 HAT inh, HDAC3 inh, M18AAP inhibitor, ALR inh, FAS-TE inh)
O=C(CN1C(=O)c2ccc([N+](=O)[O-])cc2C1=O)NCCC1=CCCCC1	FAS-TE inh 54 (no result: M18AAP inhibitor) | FAS-TE conf 54
Cc1ccc(S(=O)(=O)Nc2ccc3c(c2)C(=O)N([C@H](C)CO)C[C@H](C)[C@H](CN(C)C(=O)Nc2cccc4ccccc24)OCCCC[C@@H](C)O3)cc1	FAS-TE inh 61 (no result: Rtt109 HAT inh, HDAC3 inh, UCH37 inh, M18AAP inhibitor, ALR inh) | FAS-TE conf inactive
COc1cc(NC(=S)Nc2ccc(Br)cc2Cl)c(OC)cc1Cl	none (no result: ALR inh)
Cc1ccc2c(c1C)-c1c(ccc(C)c1C)C(=O)C2=O	FAS-TE inh 61 (no result: HDAC3 inh, UCH37 inh, M18AAP inhibitor, ALR inh) | FAS-TE conf 56
COc1ccc2c(c1)OC[C@H]1[C@H]2N2C(=O)CN(Cc3ccc(C)cc3)C(=O)[C@@]2(C)[C@H]1c1ccccc1	FAS-TE inh 62 (no result: M18AAP inhibitor) | FAS-TE conf inactive
O=C(Nn1c(C2CCCCC2)nc2ccccc2c1=O)c1ccc([N+](=O)[O-])cc1Cl	FAS-TE inh 62 | FAS-TE conf 43
CCOC(=O)/C=C/C(=O)OCC(=O)Nc1ccc(C)cc1	none
Cc1ccc(N(CC(=O)NN=Cc2cccs2)S(C)(=O)=O)cc1Cl	none (no result: Rtt109 HAT inh, HDAC3 inh, M18AAP inhibitor, ALR inh, FAS-TE inh)
CCOc1ccc(-n2c(SCC(=O)Nc3ccc4c(c3)OCCO4)nc3c(c2=O)SCC3)cc1	HDAC3 inh inconclusive, FAS-TE inh 62 | FAS-TE conf inactive
O=C(CSc1ccc([N+](=O)[O-])cn1)Nc1ccc2c(c1)OCO2	FAS-TE inh 86 | FAS-TE conf 57
O=C(Cc1ccc([N+](=O)[O-])cc1)Nc1ccc2c(c1)OCO2	none
O=C(C1=C[C@@H]2[C@H]3C(=O)N(c4cccc(Cl)c4)C(=O)[C@H]3[C@@H](C(=O)c3ccc(Cl)cc3)N2C=C1)c1ccccc1	none (no result: Rtt109 HAT inh, UCH37 inh)
Cc1cccc(OCC(=O)Nc2cc(NC(=O)COc3cccc(C)c3)cc(C(=O)O)c2)c1	none
Cc1ccsc1C=Nn1c(COc2ccccc2)n[nH]c1=S	none (no result: Rtt109 HAT inh, HDAC3 inh, M18AAP inhibitor, ALR inh, FAS-TE inh)
COc1ccc(C=Nn2cncn2)cc1CSc1ccccn1	none (no result: Rtt109 HAT inh, HDAC3 inh, M18AAP inhibitor, ALR inh, FAS-TE inh)
Cc1cc(/C=C(\C#N)C(=O)Nc2ccc(F)cc2)c(C)n1-c1ccc(N2CCOCC2)c([N+](=O)[O-])c1	FAS-TE inh 61.7 | FAS-TE conf inactive
COc1ccc(-c2cc(C(=O)Nc3sc4c(c3C#N)CCCC4)c3ccccc3n2)cc1OC	FAS-TE inh 52 | FAS-TE conf inactive
Cc1cc(Cl)ccc1OCC(=O)NN=C1CCCc2ccccc21	none (no result: Rtt109 HAT inh, HDAC3 inh, M18AAP inhibitor, ALR inh, FAS-TE inh)
